Test results taken from ChEMBL document CHEMBL1137786, “Design, synthesis, biological evaluation, and structure-activity relationship (SAR) discussion of dipeptidyl boronate proteasome inhibitors, part I: comprehensive understanding of the SAR of alpha-amino acid boronates” (J Med Chem, 2009).

Experiments:
[1] = Inhibition of chymotrypsin-like activity of human 20s proteasome beta 5 subunit assessed as hydrolysis of fluorogenic substrate
SK-OV-3 = experiment: Cytotoxicity against human SKOV3 cells after 72 hrs by MTT assay; type: functional, cell-based; details: SK-OV-3, 72 h
Summary of the method: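 SKOV-3 cells were cultured in McCoy's 5A with 10% FBS at 37 °C, 5% CO2. MTT added from a 5 mg/mL solution for 4 h at 37 °C. Formazan dissolved in DMSO, absorbance measured at 540 nm.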

BGC-823 = experiment: Cytotoxicity against human BGC823 cells after 72 hrs by MTT assay; type: functional, cell-based; details: BGC-823, 72 h
Summary of the method: (§1)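 BGC-823, KB, NCI-H460, HepG2 and SW-480 cells were maintained in RPMI 1640 with 10% FBS at 37 °C, 5% CO2. MTT added from a 5 mg/mL solution for 4 h at 37 °C. Formazan dissolved in DMSO after centrifugation, A540 read.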

HeLa = experiment: Cytotoxicity against human HeLa cells after 72 hrs by MTT assay; type: functional, cell-based
Summary of the method: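 HeLa cells were cultured in EMEM with 10% FBS at 37 °C, 5% CO2. MTT added from a 5 mg/mL solution for 4 h at 37 °C. Plates centrifuged, formazan dissolved in DMSO, A540 read.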

A549 = experiment: Cytotoxicity against human A549 cells after 72 hrs by MTT assay; type: functional, cell-based; details: A549, 72 h
Summary of the method: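 A549 cells were cultured in F12-K with 10% FBS at 37 °C, 5% CO2. MTT from a 5 mg/mL solution added for 4 h at 37 °C. Medium removed after centrifugation, formazan taken up in DMSO, read at 540 nm.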

HepG2 = experiment: Cytotoxicity against human HepG2 cells after 72 hrs by MTT assay; type: functional, cell-based; details: HepG2, 72 h; summary of the method: as §1
U-266 = experiment: Cytotoxicity against human U266 cells after 72 hrs by MTT assay; type: functional, cell-based; details: U-266, 72 h
Summary of the method: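 U266 myeloma cells were grown in RPMI 1640 with 15% FBS at 37 °C, 5% CO2. MTT added from a 5 mg/mL solution for 4 h at 37 °C. Plates centrifuged, formazan dissolved in DMSO, absorbance at 540 nm.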

HL-60 = experiment: Cytotoxicity against human HL60 cells after 72 hrs by MTT assay; type: functional, cell-based; details: HL-60, 72 h
Summary of the method: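 HL-60 cells grown in IMDM with 20% FBS at 37 °C, 5% CO2. MTT added from a 5 mg/mL solution for 4 h at 37 °C. Plates centrifuged, medium discarded, formazan dissolved in DMSO, absorbance read at 540 nm.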

NCI-H460 = experiment: Cytotoxicity against human H460 cells after 72 hrs by MTT assay; type: functional, cell-based; details: NCI-H460, 72 h; summary of the method: as §1
KB = experiment: Cytotoxicity against human KB cells after 72 hrs by MTT assay; type: functional, cell-based; summary of the method: as §1
SW480 = experiment: Cytotoxicity against human SW480 cells after 72 hrs by MTT assay; type: functional, cell-based; details: SW480, 72 h; summary of the method: as §1

SMILES	IC50 [1]	also measured
CC(C)C[C@H](NC(=O)[C@H](Cc1ccc2ccccc2c1)NC(=O)C1CCCc2ccccc21)B1OC2C[C@@H]3C[C@@H](C3(C)C)[C@]2(C)O1 (some centres not stated)	1.16 nM	–
Cc1ccc(C[C@H](NC(=O)[C@H](Cc2c[nH]c3ccccc23)NC(=O)OCc2ccccc2)B2O[C@@H]3C[C@@H]4C[C@@H](C4(C)C)[C@]3(C)O2)cc1	3.34 nM	–
CC(C)(C)OC(=O)N[C@@H](Cc1ccc(O)cc1)C(=O)N[C@@H](Cc1ccccc1)B1O[C@@H]2C[C@@H]3C[C@@H](C3(C)C)[C@]2(C)O1	114 nM	–
CC(C)C[C@H](NC(=O)[C@H](CC(C)C)NC(=O)C1CCCc2ccccc21)B1O[C@@H]2C[C@@H]3C[C@@H](C3(C)C)[C@]2(C)O1 (some centres not stated)	14.2 nM	–
CC1(C)[C@@H]2C[C@H]3OB([C@H](Cc4ccc(F)cc4)NC(=O)[C@H](Cc4ccccc4)NC(=O)c4cnccn4)O[C@@]3(C)[C@H]1C2	3.21 nM	–
Cc1ccc(C[C@H](NC(=O)[C@H](Cc2ccccc2)NC(=O)C2CCc3ccccc3C2)B2O[C@@H]3C[C@@H]4C[C@@H](C4(C)C)[C@]3(C)O2)cc1 (some centres not stated)	1.16 nM	–
Cc1ccc(C[C@H](NC(=O)[C@H](Cc2ccccc2)NC(=O)[C@H]2CCCc3ccccc32)B2O[C@@H]3C[C@@H]4C[C@@H](C4(C)C)[C@]3(C)O2)cc1	6.7 nM	–
CC(C)C[C@H](NC(=O)[C@H](Cc1cccc2ccccc12)NC(=O)c1ccc2ccccc2c1)B1O[C@@H]2C[C@@H]3C[C@@H](C3(C)C)[C@]2(C)O1	2.46 nM	–
CC1(C)[C@@H]2C[C@H]3OB([C@H](Cc4ccc(F)cc4)NC(=O)[C@H](Cc4ccccc4)NC(=O)[C@H]4CCCc5ccccc54)O[C@@]3(C)[C@H]1C2	1.26 nM	–
CC(=O)N[C@@H](Cc1ccccc1)C(=O)N[C@@H](Cc1ccc(C)cc1)B1O[C@@H]2C[C@@H]3C[C@@H](C3(C)C)[C@]2(C)O1	2.73 nM	–
CC(C)C[C@H](NC(=O)[C@H](Cc1ccc(O)cc1)NC(=O)OC(C)(C)C)B1O[C@@H]2C[C@@H]3C[C@@H](C3(C)C)[C@]2(C)O1	16.4 nM	–
CC(C)C[C@@H](NC(=O)[C@H](Cc1ccccc1)NC(=O)c1cccc2c1CCCC2)B(O)O	9.19 nM	–
CC(C)C[C@H](NC(=O)[C@H](Cc1ccccc1)NC(=O)[C@H]1CCCc2ccccc21)B(O)O	1.2 nM	IC50 (SK-OV-3): 40 nM; IC50 (BGC-823): 580 nM; IC50 (HeLa): 37.5 nM; IC50 (A549): 38.5 nM; IC50 (HepG2): 60 nM; IC50 (U-266): 2.28 nM; IC50 (HL-60): 9.55 nM; IC50 (NCI-H460): 36 nM; IC50 (KB): 70 nM; IC50 (SW480): 30 nM
CC(C)C[C@H](NC(=O)[C@H](Cc1ccccc1)NC(=O)c1cnccn1)B1O[C@@H]2C[C@@H]3C[C@@H](C3(C)C)[C@]2(C)O1	1.92 nM	–
CC(C)C[C@H](NC(=O)[C@H](Cc1ccccc1)NC(=O)C1CCCc2ccccc21)B1O[C@@H]2C[C@@H]3C[C@@H](C3(C)C)[C@]2(C)O1 (some centres not stated)	4.18 nM	–
CC(C)C[C@H](NC(=O)[C@H](Cc1ccc2ccccc2c1)NC(=O)[C@H]1CCCc2ccccc21)B1O[C@@H]2C[C@@H]3C[C@@H](C3(C)C)[C@]2(C)O1	6.12 nM	–
CC(C)C[C@H](NC(=O)[C@H](Cc1ccccc1)NC(=O)[C@@H]1CCCc2ccccc21)B1O[C@@H]2C[C@@H]3C[C@@H](C3(C)C)[C@]2(C)O1	5.17 nM	–
CC(C)C[C@H](NC(=O)[C@H](Cc1c[nH]c2ccccc12)NC(=O)C1CCCc2ccccc21)B1O[C@@H]2C[C@@H]3C[C@@H](C3(C)C)[C@]2(C)O1 (some centres not stated)	3.67 nM	–
Cc1ccc(C[C@H](NC(=O)[C@H](Cc2ccccc2)NC(=O)c2cnccn2)B2O[C@@H]3C[C@@H]4C[C@@H](C4(C)C)[C@]3(C)O2)cc1	4.85 nM	–
CC(C)C[C@H](NC(=O)[C@H](Cc1ccccc1)NC(=O)C1CCc2ccccc2C1)B1O[C@@H]2C[C@@H]3C[C@@H](C3(C)C)[C@]2(C)O1 (some centres not stated)	1.46 nM	–
CC(=O)N[C@@H](Cc1ccccc1)C(=O)N[C@@H](CC(C)C)B1O[C@@H]2C[C@@H]3C[C@@H](C3(C)C)[C@]2(C)O1	2.34 nM	–
CCC[C@H](NC(=O)[C@H](CC(C)C)NC(=O)OC(C)(C)C)B1O[C@@H]2C[C@@H]3C[C@@H](C3(C)C)[C@]2(C)O1	49.5 nM	–
CC(C)C[C@@H](NC(=O)[C@H](Cc1ccccc1)NC(=O)c1cnccn1)B(O)O	700 nM	–
CC(C)C[C@H](NC(=O)[C@H](Cc1ccccc1)NC(=O)c1cnccn1)B(O)O [BORTEZOMIB]	–	IC50 (SK-OV-3): 130 nM; IC50 (BGC-823): 880 nM; IC50 (HeLa): 92 nM; IC50 (A549): 255 nM; IC50 (HepG2): 37.5 nM; IC50 (U-266): 2.45 nM; IC50 (HL-60): 5.5 nM; IC50 (NCI-H460): 115 nM; IC50 (KB): 59.5 nM; IC50 (SW480): 50 nM

Continued by falling IC50 [1], values first:

IC50 [1]	SMILES	also measured
2290 nM	CC(C)C[C@@H](NC(=O)[C@H](Cc1ccccc1)NC(=O)C1CCCc2ccccc21)B(O)O (some centres not stated)	–
471 nM	Cc1ccc(C[C@H](NC(=O)[C@H](CC(C)C)NC(=O)OC(C)(C)C)B2O[C@@H]3C[C@@H]4C[C@@H](C4(C)C)[C@]3(C)O2)cc1	–
120 nM	CC(C)C[C@H](NC(=O)OC(C)(C)C)C(=O)N[C@@H](Cc1ccccc1)B1O[C@@H]2C[C@@H]3C[C@@H](C3(C)C)[C@]2(C)O1	–
41.2 nM	CC(C)C[C@H](NC(=O)[C@H](Cc1c[nH]c2ccccc12)NC(=O)OCc1ccccc1)B1O[C@@H]2C[C@@H]3C[C@@H](C3(C)C)[C@]2(C)O1	–
39 nM	CC(C)C[C@H](NC(=O)[C@@H](NC(=O)C1CCCc2ccccc21)C(C)C)B1O[C@@H]2C[C@@H]3C[C@@H](C3(C)C)[C@]2(C)O1 (some centres not stated)	–
17.2 nM	CCC(C)[C@H](NC(=O)C1CCCc2ccccc21)C(=O)N[C@@H](CC(C)C)B1O[C@@H]2C[C@@H]3C[C@@H](C3(C)C)[C@]2(C)O1 (some centres not stated)	–
8.46 nM	CCCC[C@H](NC(=O)[C@H](Cc1ccccc1)NC(C)=O)B1O[C@@H]2C[C@@H]3C[C@@H](C3(C)C)[C@]2(C)O1	–
7.63 nM	CC(C)C[C@H](NC(=O)[C@H](Cc1ccc2ccccc2c1)NC(=O)C1CCCc2ccccc21)B1O[C@@H]2C[C@@H]3C[C@@H](C3(C)C)[C@]2(C)O1 (some centres not stated)	–
6.96 nM	CC(C)C[C@H](NC(=O)[C@@H](NC(=O)c1cccc2c1CCCC2)C(C)C)B1O[C@@H]2C[C@@H]3C[C@@H](C3(C)C)[C@]2(C)O1	–
5.24 nM	CC1(C)[C@@H]2C[C@H]3OB([C@H](Cc4ccccc4)NC(=O)[C@H](Cc4ccccc4)NC(=O)[C@H]4CCCc5ccccc54)O[C@@]3(C)[C@H]1C2	–
4.37 nM	O=C(N[C@@H](Cc1ccccc1)C(=O)N[C@@H](Cc1ccc(F)cc1)B(O)O)c1cnccn1	–
4.26 nM	CC(C)C[C@H](NC(=O)[C@H](Cc1cccc2ccccc12)NC(=O)C1CCCc2ccccc21)B1O[C@@H]2C[C@@H]3C[C@@H](C3(C)C)[C@]2(C)O1 (some centres not stated)	–
3.37 nM	CC1(C)[C@@H]2C[C@H]3OB([C@H](Cc4ccccc4)NC(=O)[C@H](Cc4ccccc4)NC(=O)C4CCc5ccccc5C4)O[C@@]3(C)[C@H]1C2 (some centres not stated)	–
1.92 nM	CCCC[C@H](NC(=O)[C@H](Cc1ccccc1)NC(=O)[C@H]1CCCc2ccccc21)B1O[C@@H]2C[C@@H]3C[C@@H](C3(C)C)[C@]2(C)O1	–
1.6 nM	CC(C)C[C@H](NC(=O)[C@H](Cc1ccccc1)NC(=O)c1cccc2c1CCCC2)B(O)O	IC50 (SK-OV-3): 60 nM; IC50 (BGC-823): 1210 nM; IC50 (HeLa): 23.2 nM; IC50 (A549): 40.5 nM; IC50 (HepG2): 13.1 nM; IC50 (U-266): 2.95 nM; IC50 (HL-60): 9.25 nM; IC50 (NCI-H460): 21.5 nM; IC50 (KB): 9.8 nM; IC50 (SW480): 30 nM
1.34 nM	CC(C)C[C@H](NC(=O)[C@H](Cc1cccc2ccccc12)NC(=O)c1cccc2c1CCCC2)B1OC2C[C@@H]3C[C@@H](C3(C)C)[C@]2(C)O1 (some centres not stated)	–
1.15 nM	CC(C)C[C@H](NC(=O)[C@H](CC(C)C)NC(=O)c1cccc2c1CCCC2)B1O[C@@H]2C[C@@H]3C[C@@H](C3(C)C)[C@]2(C)O1	–
1.12 nM	CC(C)C[C@H](NC(=O)[C@H](Cc1ccccc1)NC(=O)[C@H]1CCCc2ccccc21)B1O[C@@H]2C[C@@H]3C[C@@H](C3(C)C)[C@]2(C)O1	–
0.76 nM	CC(C)C[C@H](NC(=O)[C@H](Cc1ccccc1)NC(=O)c1cccc2c1CCCC2)B1O[C@@H]2C[C@@H]3C[C@@H](C3(C)C)[C@]2(C)O1	–
